This is one part of a sample in which hits are shown more often than they occur.
PGC1a acetyl up = compounds raising PGC1a acetylation signal, primary screen, PGC1a modulator project, cell-based, U2OS, AlphaScreen, signal-increasing mode | overnight | activation, % at 15.6 µM | 350,000 tested, 0.21% active | AID 651723, 2012;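 active = every replicate reaching activation of at least 50%, whatever the mean replicate activation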;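 also: hits raise the AlphaScreen acetylation signal above neutral controls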
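detection = AlphaScreen lysate read | assay system = U2OS cells expressing flag-PGC1a plus GCN5 | input = 7000 cells/well | dosing = one concentration | times = compound overnight at 37 °C, each detection step 1 h RT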
* hit, by the source's call.

SMILES	PGC1a acetyl up
NC(=O)C1CCCCc2c1[nH]c1ccc(Cl)cc21 (configuration not stated)	664*
O=C(CNc1cccc2ccccc12)N/N=C/C(Br)=C/c1ccccc1	213*
O=[N+]([O-])c1ccc(N2CCN(CC3CCCCC3)CC2)cc1	63*
O=C(Cc1ccccn1)NCC[C@@H]1CC[C@H](NC(=O)Nc2ccc(C(F)(F)F)cc2)[C@@H](CO)O1	-50
C[C@@H]1CN([C@@H](C)CO)C(=O)c2c(c3ccccc3n2C)-c2ccccc2CO[C@@H]1CN(C)C(=O)c1cc(Cl)cc(Cl)c1	96*
CC(C)(C)NC(=O)Cn1nnc(-c2ccc(OCc3c(F)cccc3Cl)cc2)n1	66*
Cc1ccc(CC2(C)C(=O)Nc3c(Cl)ccc(Cl)c32)cc1 (configuration not stated)	159*
Cc1ccc(Cn2ncc(Cl)c(Cl)c2=O)cc1	112*
C[C@H]1CN([C@@H](C)CO)C(=O)c2cccc(NC(=O)C3CCCCC3)c2O[C@H]1CN(C)Cc1ccc(C(=O)Nc2ccccc2N)cc1	173*
NCCCCCC(=O)O	-51
CC1=C/C(=N\OS(=O)(=O)c2ccccc2)C(C)=CC1=O	-60
Cc1ccc(-c2nc(NC(=O)c3nn(C)cc3[N+](=O)[O-])sc2C)cc1	-96
N#CCSc1nnc(COc2ccc3ccccc3c2)o1	52*
Cn1nc([N+](=O)[O-])nc1S(C)(=O)=O	95*
OC[C@H]1O[C@@H](n2cnc3c(NCc4ccco4)ncnc32)[C@H](O)[C@@H]1O	72*
COc1ccc(CCNCc2ccc(-c3ccccc3)cc2)cc1OC	-45
CCn1c(COc2ccc(=O)n(-c3ccccc3)n2)nnc1SCc1ccc(C)cc1	-46
Cc1ccc(OC[C@H](O)[C@H](C)NC(C)C)c2c1CCC2	-45
C[C@H](CO)N1C[C@H](C)[C@H](CN(C)S(=O)(=O)c2ccc(F)cc2)Oc2ncc(-c3cccc(C(=O)N(C)C)c3)cc2C1=O	-48
C=C1C(=O)[C@]23C[C@H]1CCC2[C@@]1(C)C(C[C@@H]3O)[C@](C)(C(=O)OC)CC[C@@H]1O (some centres not stated)	-92
Oc1ccc(-c2nnc(-c3ccc(O)cc3)nn2)cc1	74*
COc1ccc(CCNC(=O)C2CCN(C(=O)c3ccc(F)cc3)CC2)cc1OC	-46
CC(=O)c1cccc(-n2nnnc2SCC(=O)NNC(=O)C(C)C)c1	-85
CSCCC(NC(=O)OC(C)(C)C)C(=O)Oc1ccc2c(=O)c(-c3ccc4c(c3)OCCO4)coc2c1 (configuration not stated)	73*
Cc1ccc(/C=C2/CNC/C(=C/c3ccc(C)cc3)C2=O)cc1	-74
SMILES	PGC1a acetyl up
CCC(C)(C)NC(=O)c1ccc2c(c1)S(=O)(=O)c1ccccc1C2=O	-54
O=C(Nc1nc2cc3c(cc2s1)OCCO3)c1ccncc1	-62
Cc1ccc(-c2[nH]ncc2/C=C(\C#N)C(=O)NC2CCCCC2)cc1	-41
O=C(C[C@H]1CC[C@H](NC(=O)NC2CCCCC2)[C@H](CO)O1)NCc1ccc(Cl)cc1	-54
Cc1cccc(S(=O)(=O)N2C[C@@H]3N[C@H](C2)C3c2ccc(-c3ccccc3C)cc2)c1 (some centres not stated)	166*
C[C@H](CO)N1C[C@H](C)[C@H](CN(C)Cc2ccc(Oc3ccccc3)cc2)Oc2c(NC(=O)Nc3ccc4c(c3)OCO4)cccc2C1=O	-40
COc1ccc(OCCCC(=O)OCC(=O)Nc2c(C)nn(-c3ccccc3)c2C)cc1	-85
C=C1C(=O)OC2C1CCC(C)=C1C(=O)C3OC3(C)C12 (configuration not stated)	82*
COc1cc(CN2CCN(Cc3ccccc3C(F)(F)F)CC2)cc(OC)c1OC	-63
O=C(OCc1nc2ccsc2c(=O)[nH]1)c1cccc(S(=O)(=O)N2CCOCC2)c1	-42
Fc1ccc(CO/N=C/C2=C(Cl)c3ccccc3CC2)cc1	-79
CCCN(C)C[C@@H]1Oc2cc(C#C[C@H](C)O)ccc2S(=O)(=O)N([C@H](C)CO)C[C@@H]1C	-50
O=C(O)c1cccn1Cc1ccccc1F	-54
Cc1ccc(/C(N)=N/OC(=O)c2ccco2)cc1	62*
O=C1NC2(CCC3(CC2)OCCO3)NN1c1ccccc1	-51
CC(=O)c1ccc(Nc2cc(C)nc3ccc(C)cc23)cc1	-40
CCCc1nnc(NC(=O)CN2CCOCC2)s1	93*
Cc1nn(CCCC(=O)O)c(C)c1[N+](=O)[O-]	-42
Cc1ccccc1-c1ccc(C2[C@@H]3CN(S(=O)(=O)c4ccccc4C)C[C@H]2N3)cc1 (some centres not stated)	92*
CC(C)NC(=O)Nc1ccc2c(c1)C(=O)N([C@@H](C)CO)C[C@H](C)[C@@H](CN(C)C(=O)CCC(F)(F)F)OCCCC[C@@H](C)O2	-46
OC[C@@H]1CN(Cc2ccccc2)C[C@H](n2cnc3c(NCc4ccco4)ncnc32)O1	-101
COc1ccc2c(c1)c1nc3ccccc3nc1n2CC(=O)OC(C)C	-46
O=C(Cc1ccncc1)NCC[C@H]1CC[C@@H](NC(=O)C2CC2)[C@H](CO)O1	-62
COc1cc(CN2C[C@@H]3N[C@H](C2)C3c2ccc(-c3ccccc3C)cc2)cc(OC)c1 (some centres not stated)	-105
Cc1cc(SCC(=O)NC(=O)NCc2ccco2)nc2ccccc12	85*
SMILES	PGC1a acetyl up
C[C@H](CO)N1C[C@H](C)[C@H](CN(C)S(=O)(=O)c2cn(C)cn2)OCCCC[C@H](C)Oc2ccc(NC(=O)Nc3cccc4ccccc34)cc2C1=O	-52
CSc1n[nH]c(NCc2ccccc2)n1	-42
COc1ccc(-c2cnc3c(c2)C(=O)N([C@H](C)CO)C[C@H](C)[C@H](CN(C)S(=O)(=O)c2cccs2)O3)cc1	-50
CCOC(=O)/C(=C\c1cccnc1)C(=O)c1cc(C(C)=O)c(Nc2ccccc2)s1	-84
Cc1ccccc1S(=O)(=O)NCC[C@@H]1CC[C@H](NC(=O)C2CCOCC2)[C@@H](CO)O1	-45
CCCCCCCCCCCCS[C@H]1CS(=O)(=O)C[C@@H]1O	-43
CCCCn1c(=O)[nH]c(=O)c2c1nc(-c1ccc(OCCC)c(OCC)c1)n2C	-53
COc1ccccc1/C=C1\SC(=S)N(CCC(=O)NCCCn2ccnc2)C1=O	121*
COc1ccc(S(=O)(=O)N2CCC(C(=O)N3CCC(C(N)=O)CC3)CC2)cc1Cl	-44
O=[N+]([O-])c1cc(-c2nnc(Nc3ccc(O)cc3)c3ccccc23)ccc1N1CCOCC1	129*
CC(Nc1ccccc1)c1cc(Cl)ccc1O (configuration not stated)	-48
C/C(=C\C(=O)N1CCc2ccccc21)C(=O)O	60*
CCCCCCC1CC(=O)NC(=S)N1 (configuration not stated)	-63
CN(C)CCOc1ccc2c(c1)C(=O)C(=Cc1ncc([N+](=O)[O-])n1C)C2	-93
Cn1cnc(S(=O)(=O)N2C[C@@H](O)COC[C@H]3O[C@H](CC(=O)NCc4cc(F)cc(F)c4)CC[C@@H]32)c1	-43
CC(=O)Nc1ccc(Oc2sc(C(=O)c3ccccc3)c(N)c2C#N)cc1	-22
Cc1ccc(S(=O)(=O)Nc2ccc3c(c2)C(=O)N([C@H](C)CO)C[C@@H](C)[C@@H](CN(C)C(=O)NC(C)C)OCCCC[C@H](C)O3)cc1	-53
CC(=O)c1c(COC(=O)c2ccccc2)nc2ccccc2[n+]1[O-]	-55
O=C(c1ccc(CN2CCOCC2)cc1)N1CCN(Cc2ccccc2)CC1	-43
CC1CN(S(=O)(=O)c2ccc(C(=O)NCCCn3ccnc3)cc2)CC(C)O1 (configuration not stated)	411*
CCc1cc(C=NC2CCCCC2)c(O)s1	61*

Source: PubChem
